# Target: T1, Bovine pancreatic trypsin (Bos taurus, UniProt P00760)
# T1 sequence (P00760 24-246): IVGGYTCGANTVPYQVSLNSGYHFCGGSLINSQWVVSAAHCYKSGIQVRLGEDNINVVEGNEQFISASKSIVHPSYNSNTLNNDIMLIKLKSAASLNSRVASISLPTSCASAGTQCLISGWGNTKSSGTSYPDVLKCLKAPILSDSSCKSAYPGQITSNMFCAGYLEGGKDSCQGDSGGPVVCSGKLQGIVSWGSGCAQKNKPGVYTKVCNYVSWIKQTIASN
# Test: X-ray crystallography of fragments soaked into trypsin crystals
# Details: two-step soak, 24-48 h each, crystals in P212121, pH 5.8
# Outline: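 Crystals soaked in DMSO-derived fragment/cryoprotectant mix, then transferred to fresh mix. At least two crystals per soak, liquid-nitrogen cooled; synchrotron, 181 × 1° frames, 1–3 s. Automated processing, ligand placed in active-site density, manual rebuilding.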
compound,measurement,value
NCc1cccc(N2CCCC2)c1 [CC 38513],Soaked fragment density,Yes
